From ChEMBL document CHEMBL4477161, “Facile Synthesis of Natural Alkoxynaphthalene Analogues from Plant Alkoxybenzenes” (J Nat Prod, 2016)
The source made the active and inactive calls.

Assays:
Assay type in all cases: functional, organism-based
Paracentrotus lividus [1] = experiment: In vivo antiproliferative activity in sea urchin embryos assessed as cleavage alteration up to 4 uM measured after 2.5 to 5.5 hrs post fertilization
Procedure, shortened: (§1)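 Fertilized sea urchin eggs, cultured at room temperature in filtered seawater with paddle agitation (60 rpm), were exposed as a monolayer (up to 2000 embryos/mL) 8−20 min after fertilization to 2-fold serial dilutions. Compounds came from 10 mM DMSO stocks diluted 10-fold in 96% EtOH, with final DMSO ≤0.05% and EtOH ≤1%. Cleavage alteration was scored microscopically at 2.5−5.5 h post-fertilization. The threshold concentration is the lowest dose giving 100% alteration.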

Paracentrotus lividus [2] = experiment: In vivo antiproliferative activity in sea urchin embryos assessed as cleavage alteration at 2 uM measured after 2.5 to 5.5 hrs post fertilization; procedure, shortened: as §1
Paracentrotus lividus [3] = experiment: In vivo antiproliferative activity in sea urchin embryos assessed as cleavage alteration at 4 uM measured after 2.5 to 5.5 hrs post fertilization; procedure, shortened: as §1
Paracentrotus lividus [4] = experiment: In vivo antiproliferative activity in sea urchin embryos assessed as cleavage alteration at 1 uM measured after 2.5 to 5.5 hrs post fertilization; procedure, shortened: as §1

Row | Structure (SMILES) | Activity (Paracentrotus lividus [1]) | further results
1 | COc1ccc(C(N)CC(O)Cc2cc(OC)c3c(c2OC)OCO3)cc1 (stereo not given) | inactive | –
2 | COc1ccc(-c2cccc3cc(OC)c4c(c23)OCO4)cc1 | inactive | –
3 | COc1ccc(C2CC(O)Cc3c(OC)c4c(c(OC)c32)OCO4)cc1 (stereo not given) | inactive | –
4 | COc1ccc(C(=O)CC(O)Cc2ccc3c(c2)OCO3)cc1 (stereo not given) | inactive | –
5 | COc1ccc(C(O)CC(O)Cc2cc(OC)c3c(c2OC)OCO3)cc1 (stereo not given) | – | Activity (Paracentrotus lividus [2]): Active
6 | COc1ccc(-c2cccc3cc4c(c(OC)c23)OCO4)cc1 | – | Activity (Paracentrotus lividus [3]): Active
7 | COc1cc(-c2cccc3cc4c(cc23)OCO4)cc(OC)c1OC | – | Activity (Paracentrotus lividus [3]): Active; Activity (Paracentrotus lividus [2]): Active
8 | COc1ccc(-c2cccc3c(OC)c(OC)c4c(c23)OCO4)cc1 | – | Activity (Paracentrotus lividus [3]): Active; Activity (Paracentrotus lividus [4]): Active; Activity (Paracentrotus lividus [2]): Active
9 | COc1ccc(C(=O)CC(O)Cc2cc(OC)c3c(c2)OCO3)cc1 (stereo not given) | inactive | –
10 | COc1ccc(-c2cccc3c(OC)c(OC)c(OC)c(OC)c23)cc1 | inactive | –
11 | COc1ccc(-c2cccc3c(OC)c4c(c(OC)c23)OCO4)cc1 | inactive | –
12 | COc1ccc(-c2cccc3cc4c(cc23)OCO4)cc1 | inactive | –
